Experimental data: ChEMBL document CHEMBL3352460, “Synthesis and biological evaluation of novel biaryl type α-noscapine congeners” (Bioorg Med Chem Lett, 2014)
The source made the active and inactive calls. The calls are words filed in the database; no cut-off is given here.

Columns and labels:
Assay type in all cases: functional, cell-based
MCF7 [1] = assay: Antiproliferative activity against human MCF7 cells after 72 hrs by MTS assay; conditions: MCF7, 72 h
In short: (§1)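 Cells grown in medium with L-glutamine, 10% fetal bovine serum and 1% penicillin/streptomycin, seeded at 5 × 10³ cells per well, then exposed for 72 h to a rising concentration series. Proliferation read by MTS reagent: 3 h incubation, absorbance at 490 nm. IC50 given as mean ± S.D. of three separate experiments.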

MCF7 [2] = assay: Induction of apoptosis in human MCF7 cells assessed as condensed chromatin at 25 uM after 72 hrs by DAPI staining-based fluorescence analysis
In short: (§2)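 MCF-7 cells (2 × 10³) grown on poly-L-lysine-coated coverslips, treated at 25 µM for 72 h. Then fixed in cold methanol, washed in PBS, stained with DAPI and mounted. Nuclei imaged by fluorescence microscopy; apoptosis scored by nuclear condensation, membrane blebs and apoptotic bodies.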

MCF7 [3] = assay: Induction of apoptosis in human MCF7 cells assessed as fragmented nuclei at 25 uM after 72 hrs by DAPI staining-based fluorescence analysis; in short: as §2
A549 = assay: Antiproliferative activity against human A549 cells after 72 hrs by MTS assay; conditions: A549, 72 h; in short: as §1
HeLa = assay: Antiproliferative activity against human HeLa cells after 72 hrs by MTS assay; in short: as §1

| SMILES | IC50 (MCF7 [1]) | IC50 (A549) | IC50 (HeLa) | Activity (MCF7 [2]) | Activity (MCF7 [3]) |
| --- | --- | --- | --- | --- | --- |
| COc1ccc2c(c1OC)C(=O)O[C@@H]2[C@H]1c2c(c(-c3ccc(C(F)(F)F)cc3)c3c(c2OC)OCO3)CCN1C | 41.3 µM | 57.3 µM | 22.8 µM | – | – |
| COc1ccc2c(c1OC)C(=O)O[C@@H]2[C@H]1c2c(cc3c(c2OC)OCO3)CCN1C [NOSCAPINE] | 42.3 µM | 62.9 µM | 24 µM | – | – |
| CCOC(=O)c1ccc(-c2c3c(c(OC)c4c2OCO4)[C@H]([C@H]2OC(=O)c4c2ccc(OC)c4OC)N(C)CC3)cc1 | 40.7 µM | 53.1 µM | 21.2 µM | Active | Active |

The next compounds have a lower IC50 (MCF7 [1]) than those just listed; values first:

| IC50 (MCF7 [1]) | IC50 (A549) | IC50 (HeLa) | SMILES | Activity (MCF7 [2]) | Activity (MCF7 [3]) |
| --- | --- | --- | --- | --- | --- |
| 34.3 µM | 42.7 µM | 20.3 µM | C=Cc1ccc(-c2c3c(c(OC)c4c2OCO4)[C@H]([C@H]2OC(=O)c4c2ccc(OC)c4OC)N(C)CC3)cc1 | Active | Active |
| 16.6 µM | 31.6 µM | 8.9 µM | COc1ccc2c(c1OC)C(=O)O[C@@H]2[C@H]1c2c(c(-c3cccnc3)c3c(c2OC)OCO3)CCN1C | – | – |
| 17.8 µM | 32.6 µM | 9.2 µM | COc1ccc2c(c1OC)C(=O)O[C@@H]2[C@H]1c2c(c(-c3cccc(NC(C)=O)c3)c3c(c2OC)OCO3)CCN1C | Active | Active |
| 18.8 µM | 33.8 µM | 9 µM | CCOC(=O)c1cc(-c2c3c(c(OC)c4c2OCO4)[C@H]([C@H]2OC(=O)c4c2ccc(OC)c4OC)N(C)CC3)ccc1Cl | Active | Active |
